In all, about 340,000 compounds went through this assay and about 3,000 (0.88%) were called active. The sample holds actives, similar compounds and a random draw of the others, so the mix is not that of the screen. Values without a mark were called inactive.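 The calls were made as follows: active = inhibition above about 50% at 20 µM (limit read from the data); inactive = the rest.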

In general, inhibition refers to the relative decrease from the control value, in per cent.

The assay deals with Carboxy-terminal domain RNA polymerase II polypeptide A small phosphatase 1 (Homo sapiens) (UniProt Q9GZU7). Description: Scp-1 phosphatase inhibitors, primary screen, biochemical, colorimetric, uHTS (AID 493091).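 Also: plate controls were DMSO wells with enzyme for no effect and wells lacking enzyme for full effect.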 Conditions: Recombinant Scp1, phosphopeptide, malachite green phosphate absorbance; at 20 µM; hits give high values. In a few lines: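 System: truncated SCP-1 phosphatase (76-261aa); medium: Tris acetate buffer pH 5.5 with MgCl2 and Tween-20; incubation: 45 min room-temperature reaction, 5 min colour, 30 min stabiliser; compound: single 20 µM dose, 1% DMSO; reagent: Phosphorylated 17-residue peptide substrate; read-out: % inhibition at 20 µM; technique: colorimetric free-phosphate detection, absorbance 630 nm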
Sequence of Carboxy-terminal domain RNA polymerase II polypeptide A small phosphatase 1 (Homo sapiens) (Q9GZU7 76-261 limits assumed): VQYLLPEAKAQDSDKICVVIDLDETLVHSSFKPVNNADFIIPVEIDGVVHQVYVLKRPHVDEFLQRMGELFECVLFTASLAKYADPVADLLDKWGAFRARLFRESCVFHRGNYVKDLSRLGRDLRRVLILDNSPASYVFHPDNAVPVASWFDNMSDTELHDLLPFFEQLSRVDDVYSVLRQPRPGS
On to `COc1ccccc1N=C1SCCCN1C`, for which the inhibition was 95.3% (active). `CC(=O)Nc1ccc(C(=O)C(Cc2ccccc2)N(C)C)cc1` (stereo not given): the inhibition was -12.1%. The same measure for `O=C(O)CCn1cc(C=C2C(=O)NC(=S)NC2=O)c(-c2cccc(Br)c2)n1`: 69.2% (active); for `Cc1ccc(C)c(NC2=NCCCS2)c1`: -6%; for `Nc1ccc(Cc2ccc(N)c(Cl)c2)cc1Cl`: -6.26%. For `Cc1ccc(S(=O)(=O)N(C)c2ccc(C(=O)NCC3(N(C)C)CCCCC3)cc2)cc1`, the inhibition was -2.43%.

As for `COc1ccc(N2C(=O)/C(=C/c3ccco3)C(=O)NC2=S)cc1`, the inhibition was 92.7% (active). The same measure for `COc1cccc(N2C(=O)NC(=O)/C(=C\c3ccc([N+](=O)[O-])s3)C2=O)c1`: 17.3%; for `COc1ccc2c(c1)NP(=S)(c1ccccc1)N2` (stereo not given): 0.52%.

For the compound `CC1CNCCN1c1ccc(Cl)cc1` (stereo not given), the inhibition is 2.17%. In the case of `O=C(NCC(c1cccnc1)N1CCN(c2ccccc2)CC1)Oc1ccccc1` (stereo not given), the inhibition is -0.44%. As to `CSc1ccc(C(=O)C2CCCN(Cc3ccn[nH]3)C2)cc1` (stereo not given), the inhibition was -7.2%. As for `Cc1ccc(C2CN(C)CC2C(=O)c2ccc(F)cc2)cc1` (stereo not given), the inhibition is 2.83%.

On to `CCN(CC)C(=O)Oc1ccc(NC(=O)N2CCOCC2)cc1`, for which the inhibition was -3.55%. For `O=C(Cc1ccc(Cl)cc1)NCCN1CCN(C(=O)Cc2ccc(Cl)cc2)CC1`, the inhibition was -8.32%. With `CC(=O)N(C1=NCCCS1)c1ccccc1F`, the inhibition is -8.48%. Consider `O=c1[nH]c(=O)n(CCc2ccccc2)c(O)c1/C=N/N1CCOCC1`, for which the inhibition was -5.04%. For the compound `O=C1NC(=O)N(Cc2ccco2)C(=O)/C1=C\c1ccc(-c2ccc(F)cc2)o1`, the inhibition is 5.05%.

In the case of `COc1ccccc1N=Nc1c(O)[nH]c(=S)[nH]c1=O`, the inhibition was 9.19%.

For the compound `CN(C)C(=O)Oc1ccc2c(c1)O/C(=C\c1ccccc1)C2=O`, the inhibition is -15.9%.

Regarding `CCN(CC)CCOC(=O)c1cc2cc(COC)ccc2o1`, the inhibition is 70.7% (active). Next, `O=c1[nH]c(=O)n(CCc2ccc(F)cc2)c(O)c1/C=N/N1CCCCC1`: 51% (active); `COC(=O)C1=C(c2cc3ccccc3s2)C[C@@H]2CC[C@H]1N2C(=O)NCc1cccc2ccccc12`: -7.13%. Turning to `O=c1[nH]c(=O)n(-c2ccc(F)cc2)c(O)c1C=NCCN1CCCCC1`, the inhibition was -0.8%. `CN1CCN(Cc2ccc(OC(F)(F)F)cc2)CC1`: the inhibition was 22.4%.
